Source: ChEMBL document CHEMBL2146437, “Burkholdines from Burkholderia ambifaria: antifungal agents and possible virulence factors” (J Nat Prod, 2012)
Values after ≈ are worked out from the molar mass of the structure shown.

Legend:
[1] = Toxicity in sheep erythrocytes assessed as concentration required to achieve 10% hemolysis after 1 hr by serial dilution method; type: cell-based, Ovis aries; conditions: erythrocyte
In short: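 Sheep erythrocytes as a 0.25% suspension in phosphate-buffered saline received compound in 2-fold serial dilutions and were held 1 h at 37 °C. Cells were then pelleted at 1000g for 5 min, and supernatant absorbance was read at 540 nm. The value is the concentration giving 10% hemolysis, reported as mean ± standard deviation of two independent measurements.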

[2] = Ratio of HC10 for sheep erythrocytes to MIC for Candida albicans; type: functional
[3] = test system: Candida albicans; experiment: Antifungal activity against Candida albicans; type: functional
[4] = test system: Saccharomyces cerevisiae; experiment: Antifungal activity against Saccharomyces cerevisiae; type: functional
[5] = test system: Aspergillus niger; experiment: Antifungal activity against Aspergillus niger; type: functional
[6] = test system: Aspergillus niger; experiment: Ratio of amphotericin-B MIC to compound MIC for Aspergillus niger; type: functional

| MIC [3] | MIC [4] | MIC [5] | Compound | HC10 [1] | Ratio [2] | Ratio [6] |
| --- | --- | --- | --- | --- | --- | --- |
| 12.5 µg/mL (≈ 10.2 µM) | 0.4 µg/mL (≈ 0.325 µM) | 12.5 µg/mL (≈ 10.2 µM) | CCCCCCCCCCC[C@H](O[C@@H]1OC[C@@H](O)[C@H](O)[C@H]1O)[C@H](O)[C@H](O)C[C@@H]1CC(=O)N[C@H](CO)C(=O)N[C@H]([C@H](O)c2ccc(O)cc2)C(=O)N[C@H](CC(N)=O)C(=O)NCC(=O)N[C@@H](CC(N)=O)C(=O)N[C@@H](CO)C(=O)N[C@@H]([C@H](O)C(N)=O)C(=O)N1 | 10 µg/mL | 1 | – |
| 12.5 µg/mL (≈ 11.4 µM) | 1.6 µg/mL (≈ 1.46 µM) | 1.6 µg/mL (≈ 1.46 µM) | CCCCCCCCCCC[C@H](O)[C@H](O)[C@H](O)C[C@@H]1CC(=O)N[C@H](CO)C(=O)N[C@H]([C@H](O)c2ccc(O)cc2)C(=O)N[C@H](CC(N)=O)C(=O)NCC(=O)N[C@@H](CC(N)=O)C(=O)N[C@@H](CO)C(=O)N[C@@H]([C@H](O)C(N)=O)C(=O)N1 (relative stereo) | 4.5 µg/mL | 0.4 | – |
| 2.5 µg/mL (≈ 2.71 µM) | 2.5 µg/mL (≈ 2.71 µM) | 2.5 µg/mL (≈ 2.71 µM) | C[C@@H]1[C@H](O)[C@@H](C)/C=C/C=C/C=C/C=C/C=C/C=C/C=C/[C@H](O[C@@H]2O[C@H](C)[C@@H](O)[C@H](N)[C@@H]2O)C[C@@H]2O[C@](O)(C[C@@H](O)C[C@@H](O)[C@H](O)CC[C@@H](O)C[C@@H](O)CC(=O)O[C@H]1C)C[C@H](O)[C@H]2C(=O)O [AMPHOTERICIN B] | – | – | – |
| 0.4 µg/mL (≈ 0.333 µM) | 0.1 µg/mL (≈ 0.0833 µM) | 0.1 µg/mL (≈ 0.0833 µM) | CCCCCCCCCCC[C@H](O[C@@H]1OC[C@@H](O)[C@H](O)[C@H]1O)[C@H](O)[C@H](O)C[C@@H]1CC(=O)N[C@H](CO)C(=O)N[C@H]([C@H](O)c2ccc(O)cc2)C(=O)N[C@H](CCN)C(=O)NCC(=O)N[C@@H](CC(N)=O)C(=O)N[C@@H](CO)C(=O)N[C@@H](CC(N)=O)C(=O)N1 [BURKHOLDINES 1119] | 15 µg/mL | 38 | 25 |
| 31 µg/mL (≈ 25.5 µM) | 2 µg/mL (≈ 1.65 µM) | 2 µg/mL (≈ 1.65 µM) | CCCCCCCCCCC[C@H](O[C@@H]1OC[C@@H](O)[C@H](O)[C@H]1O)[C@H](O)[C@H](O)C[C@@H]1CC(=O)N[C@H](CO)C(=O)N[C@H]([C@H](O)c2ccc(O)cc2)C(=O)N[C@H](CC(N)=O)C(=O)NCC(=O)N[C@@H](CC(N)=O)C(=O)N[C@@H](CO)C(=O)N[C@@H](CC(N)=O)C(=O)N1 [BURKHOLDINES 1213] | 37 µg/mL | 1 | – |

| Compound | MIC [3] | MIC [4] | MIC [5] | HC10 [1] | Ratio [2] | Ratio [6] |
| --- | --- | --- | --- | --- | --- | --- |
| CCCCCCCCCCC[C@H](O[C@H]1OC[C@@H](O)[C@H](O)[C@H]1O)[C@H](O)[C@H](O)C[C@@H]1CC(=O)N[C@H](CO)C(=O)N[C@H]([C@H](O)c2ccc(O)cc2)C(=O)N[C@H](CCN)C(=O)NCC(=O)N[C@@H](CC(N)=O)C(=O)N[C@@H](CO)C(=O)N[C@@H]([C@H](O)C(N)=O)C(=O)N1 [BURKHOLDINE 1215] | 0.15 µg/mL (≈ 0.123 µM) | 0.15 µg/mL (≈ 0.123 µM) | 0.15 µg/mL (≈ 0.123 µM) | 5 µg/mL | 33 | – |
